Records with an inconclusive call do not appear.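 Rule for the calls, unless noted: active = RAM network inhibition above 8.4% in each of two replicates, 3 SD over the compound average; inconclusive = above 8.4% inhibition in only one replicate; inactive = 8.4% inhibition or less in each replicate.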
Assays:
[1] = S. cerevisiae growth inhibition in permissive medium (OD615), pilot counter-assay for S. cerevisiae lifespan shortening project, permissive growth control (AID 705;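 active = growth inhibition above 25% in both replicates, a cutoff set 3 SD above the mean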); details: OD615, 24 h, at 10 µM, active compounds read high
Procedure, shortened: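 Material: engineered DeaD yeast; compound dosing: one dose 10 µM, DMSO 0.25% final; measure: yeast growth inhibition indicated by reduced 24 h OD615; detection: OD615 turbidity read; incubation: cells pre-grown 4 h, then 24 h compound exposure, 30 °C humidified; medium: permissive synthetic complete medium with raffinose and galactose carbon sources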

[2] = S. cerevisiae growth inhibition in restrictive medium, OD615, pilot screen, restrictive growth control, yeast lifespan reduction project (AID 706;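 active = growth inhibition above a set limit, 3 SD over mean compound inhibition, in both replicates, cut at about 43% in these data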;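 note: modified DeaD lifespan yeast strain shifted to restrictive glucose medium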); details: OD615, 48 h, at 10 µM, active compounds read high
Procedure, shortened: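 material = engineered S. cerevisiae DeaD strain | medium = glucose-based CSMM-D restrictive medium | times = 4 h pre-incubation, 48 h exposure at 30 °C | technique = OD615 absorbance reading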

[3] = doxorubicin toxicity protection in MRP-1 cells – H69AR cells, CellTiter-Glo, duplicate, MRP-1 activator project, pilot screen (AID 807;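 active = viability increase at or above a cutoff of the median across tested compounds plus 3 SD, cut at about 8.5% in these data, passing the limit was not always enough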;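 note: compound pretreatment 18-22 h then 72 h combined with doxorubicin; 0% = doxorubicin alone and 100% = vehicle without doxorubicin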); details: H69AR viability with doxorubicin, CellTiter-Glo luminescence; at 10 µM; active compounds read high
[4] = viability of HCT116 without oncogenic beta-catenin – human colon tumor cells, pilot screen (AID 823;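 active = cell viability at or below a set limit in both duplicate runs, the limit being the all-compound median minus 4 SD, cut at about 23% in these data, passing the limit was not always enough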;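 note: 0% = wells killed by 20 µM Hyamine and 100% = untreated DMSO cell wells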); details: HCT116 beta-catenin knockout viability, CellTiter-Glo, 60 h; at 10 µM; active compounds read low
[5] = viability of PTEN-null HCT116 cells – cell-based, HCT116 clonal line, CellTiter-Glo, pilot screen (AID 824;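 active = viability at or below 27.92% in each of two runs, the all-compound median minus 4 SD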;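 note: 0% = 20 µM Hyamine control and 100% = vehicle cell control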); details: HCT116 PTEN-deleted viability, 60 h, at 10 µM, active compounds read low
[6] = RAM pathway blockade in budding yeast – dse1pr::URA3 reporter, 5-FOA selection, pilot screen (AID 869;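 active = inhibition over a set limit, the all-compound mean plus 3 SD, in both replicate runs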;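 note: 0% = DMSO wells with no growth and 100% = 10 µM 1-NA-PP1 with full growth; RAM network block rescues cells from 5-FOA so hits raise OD615 growth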); details: S. cerevisiae dse1pr::URA3 5-FOA growth, OD615, 2 d; at 10 µM; active compounds read high; strain carries analog-sensitive mutant Cbk1 kinase
[7] = RAM signaling pathway blockade in yeast – S. cerevisiae, Pdr1DBD-CYC8 efflux-inhibited sensitized strain, primary screen (AID 1298);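 note: 0% = DMSO untreated cells without growth and 100% = 10 µM 1-NA-PP1 full growth; higher means more yeast growth rescued from 5-FOA killing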; details: S. cerevisiae cbk1-as DSE1-URA3 strain, 5-FOA growth OD615, 2 d; at 50 µM; active compounds read high

Nn1c(SCC(=O)Nc2ccc(F)cc2)nnc1-c1ccccn1
inactive: growth inhibition [1] -4.5% | growth inhibition [2] 0.845% | viability increase [3] -0.55% | viability [4] 109% | viability [5] 95.7% | inhibition [6] 1.88% | RAM network inhibition [7] 0.9%

NC(=O)c1ccsc1NC(=O)c1ccc(S(=O)(=O)N2CCCCC2)cc1
inactive: growth inhibition [1] -4.08% | growth inhibition [2] -4.94% | viability increase [3] -0.57% | viability [4] 71.9% | viability [5] 58.3% | inhibition [6] 1.47% | RAM network inhibition [7] 2.41%

CC(NS(C)(=O)=O)C(c1cccs1)N1CCN(Cc2ccccc2)CC1 (configuration not stated)
inactive: growth inhibition [1] -7.18% | growth inhibition [2] 11.4% | viability increase [3] -1.92% | viability [4] 85.5% | viability [5] 87.3% | inhibition [6] 1.25% | RAM network inhibition [7] 3.61%

CCOC(=O)c1ccc(NC(=O)C23CCC(C)(C(=O)O2)C3(C)C)cc1 (configuration not stated)
inactive: growth inhibition [1] 1.15% | growth inhibition [2] 4.45% | viability increase [3] 1.07% | viability [4] 93.5% | viability [5] 101% | inhibition [6] -0.095% | RAM network inhibition [7] 5.33%

Cc1cc(Nc2ncc(Cl)cc2Cl)n(-c2ccccn2)n1
inactive: growth inhibition [1] -1.14% | growth inhibition [2] 3.23% | viability increase [3] -5.35% | viability [4] 89.3% | viability [5] 76.5% | inhibition [6] 1.93% | RAM network inhibition [7] 4.08%

Cc1cc(Nc2ccc(F)cc2Cl)n2ncnc2n1
inactive: growth inhibition [1] -7.73% | growth inhibition [2] 2.61% | viability increase [3] -2.45% | viability [4] 103% | viability [5] 95.1% | inhibition [6] -0.7% | RAM network inhibition [7] 1.89%

COC(=O)c1ccc(C2c3c(oc4cc(C)c(C)cc4c3=O)C(=O)N2CCCN(C)C)cc1 (configuration not stated)
inactive: growth inhibition [1] -7.92% | growth inhibition [2] -7.88% | viability increase [3] -2.2% | viability [4] 93.8% | viability [5] 87.7% | inhibition [6] 0.34% | RAM network inhibition [7] 3.78%

CC(=O)N1CCC(N(CCCOC(C)C)C(=O)Nc2ccc(Cl)cc2)CC1
inactive: growth inhibition [1] -2.75% | growth inhibition [2] 0.145% | viability increase [3] -0.86% | viability [4] 93% | viability [5] 95.9% | inhibition [6] 0.365% | RAM network inhibition [7] 3.16%

COc1cc(C(=O)Nc2ccc(S(=O)(=O)N3CCCCC3C)cc2)cc(OC)c1OC (configuration not stated)
inactive: growth inhibition [1] -18.5% | growth inhibition [2] -16.6% | viability increase [3] -4.48% | viability [4] 69.9% | viability [5] 65.7% | inhibition [6] 1.7% | RAM network inhibition [7] 4.51%

CC(=O)Nc1cccc(N2C(=O)CC(Cc3ccccc3)C2=O)c1 (configuration not stated)
inactive: growth inhibition [1] -6.24% | growth inhibition [2] -3.32% | viability increase [3] -1.68% | viability [4] 91.5% | viability [5] 89% | inhibition [6] 0.52% | RAM network inhibition [7] 7.45%

CC(C)CC(NS(=O)(=O)c1ccc2c(c1)oc(=O)n2C)C(=O)N1CC=C(c2ccccc2)CC1 (configuration not stated)
inactive: growth inhibition [1] -18.2% | growth inhibition [2] -14.5% | viability increase [3] -3.44% | viability [4] 85.9% | viability [5] 83.3% | inhibition [6] 0.535% | RAM network inhibition [7] 6.89%

O=C(O)CC12CSc3[nH]c(=O)sc3C1c1ccccc1OC2=O (configuration not stated)
inactive: growth inhibition [1] 3.48% | growth inhibition [2] -0.005% | viability increase [3] -2.73% | viability [4] 101% | viability [5] 95% | inhibition [6] 1.14% | RAM network inhibition [7] -0.11%

Cc1ccccc1C(=O)Nc1ccccc1
inactive: growth inhibition [1] -0.285% | growth inhibition [2] -2.05% | viability increase [3] -0.99% | viability [4] 96.1% | viability [5] 85.4% | inhibition [6] 0.28% | RAM network inhibition [7] 0.56%

Cc1cccc(OCCCC(=O)Nc2ccc(N3CCOCC3)cc2)c1
inactive: growth inhibition [1] -17% | growth inhibition [2] -11.5% | viability increase [3] -0.5% | viability [4] 90.7% | viability [5] 96.8% | inhibition [6] 2.59% | RAM network inhibition [7] 3.73%

Cc1c(NS(=O)(=O)CC23CCC(CC2=O)C3(C)C)c(=O)n(-c2ccccc2)n1C (configuration not stated)
inactive: growth inhibition [1] 5.19% | growth inhibition [2] -4.44% | viability increase [3] -2.6% | viability [4] 99.5% | viability [5] 96.4% | inhibition [6] 2.22% | RAM network inhibition [7] 3.5%

COC(=O)C1CCN(C(c2ccc(OC)c(OC)c2)c2sc3nc(C)nn3c2O)CC1 (configuration not stated)
inactive: growth inhibition [1] 7.23% | growth inhibition [2] 4.6% | viability increase [3] 0.34% | viability [4] 109% | viability [5] 96.9% | inhibition [6] -1.08% | RAM network inhibition [7] 2.68%

CCOC(=O)N1CCN(C2CC(=O)N(c3ccccc3)C2=O)CC1 (configuration not stated)
inactive: growth inhibition [1] 4.38% | growth inhibition [2] 10.5% | viability increase [3] 0.58% | viability [4] 100% | viability [5] 101% | inhibition [6] 0.005% | RAM network inhibition [7] -0.04%

O=C(CCSCCC(=O)NCc1ccco1)NCc1ccco1
inactive: growth inhibition [1] 3.59% | growth inhibition [2] 10.5% | viability increase [3] -1.12% | viability [4] 89% | viability [5] 96% | inhibition [6] 0.745% | RAM network inhibition [7] 6.5%

CC1CCCC(C)N1C(=O)Cn1c(=O)sc2ccccc21 (configuration not stated)
inactive: growth inhibition [1] -4.41% | growth inhibition [2] 8.62% | viability increase [3] -3.08% | viability [4] 97.8% | viability [5] 90.6% | inhibition [6] 0.87% | RAM network inhibition [7] 4.18%

CC(C)c1nnc(NC(=O)CSc2ncn[nH]2)s1
inactive: growth inhibition [1] -14.4% | growth inhibition [2] -13.9% | viability increase [3] -0.74% | viability [4] 98.3% | viability [5] 94.2% | inhibition [6] 0.135% | RAM network inhibition [7] 1.34%

CN(C)c1ccnc2sc(C(=O)NCc3ccccc3)c(N)c12
inactive: growth inhibition [1] -17.2% | growth inhibition [2] 17.5% | viability increase [3] -2.17% | viability [4] 81.3% | viability [5] 78.7% | inhibition [6] 2.11% | RAM network inhibition [7] 1.39%

CCOC(=O)c1sc(NC(=O)c2ccco2)nc1-c1ccccc1
inactive: growth inhibition [1] -1.62% | growth inhibition [2] -1.76% | viability increase [3] -2.38% | viability [4] 105% | viability [5] 95.5% | inhibition [6] 4.44% | RAM network inhibition [7] 4.08%

Cc1ccc(N2Cc3ccccc3OC(C)C2=O)cc1 (configuration not stated)
inactive: growth inhibition [1] -1.43% | growth inhibition [2] 0.105% | viability increase [3] -3.99% | viability [4] 90.3% | viability [5] 91.3% | inhibition [6] 0.735% | RAM network inhibition [7] 1.16%

Clc1ccc(C2CC(c3cccs3)n3ncnc3N2)c(Cl)c1 (configuration not stated)
inactive: growth inhibition [1] -5.32% | growth inhibition [2] 17.4% | viability increase [3] -4.06% | viability [4] 78.7% | viability [5] 69.3% | inhibition [6] 2.1% | RAM network inhibition [7] 2.15%

CN1CCN(Cc2ccc(OCc3ccccc3)cc2)CC1
inactive: growth inhibition [1] -3.27% | growth inhibition [2] -1.79% | viability increase [3] -2.45% | viability [4] 88.1% | viability [5] 91.4% | inhibition [6] -0.965% | RAM network inhibition [7] -0.47%

CCNC(=O)c1c(N)sc2c1CCCCC2
inactive: growth inhibition [1] -5.81% | growth inhibition [2] 1.6% | viability increase [3] -2.57% | viability [4] 103% | viability [5] 100% | inhibition [6] 1.88% | RAM network inhibition [7] 4.23%

COc1ccc(-n2nnc3c(=O)n(CC(=O)N4CCCc5ccccc54)cnc32)cc1
inactive: growth inhibition [1] -1.22% | growth inhibition [2] -1.47% | viability increase [3] -0.27% | viability [4] 95.2% | viability [5] 91.2% | inhibition [6] 2.3% | RAM network inhibition [7] 1.61%

O=C1C2CCCN2C(c2ccccc2F)N1c1cccc(Cl)c1 (configuration not stated)
inactive: growth inhibition [1] 1.87% | growth inhibition [2] 1.65% | viability increase [3] -0.32% | viability [4] 97.8% | viability [5] 102% | inhibition [6] -0.43% | RAM network inhibition [7] 1.7%

O=S(=O)(NCCSc1nnc(-c2ccco2)n1-c1ccccc1)c1ccccc1
inactive: growth inhibition [1] -14.1% | growth inhibition [2] -19.2% | viability increase [3] -3.53% | viability [4] 83.9% | viability [5] 87.1% | inhibition [6] 1.52% | RAM network inhibition [7] 6.44%

O=C(c1ccco1)N1CCN(S(=O)(=O)c2cccc3nsnc23)CC1
inactive: growth inhibition [1] -10.9% | growth inhibition [2] -21.4% | viability increase [3] -0.16% | viability [4] 99% | viability [5] 99.7% | inhibition [6] 0.6% | RAM network inhibition [7] 5.06%

CCC(C(=O)N1CC2(C)CC1CC(C)(C)C2)N1C(=O)c2ccccc2C1=O (configuration not stated)
inactive: growth inhibition [1] -2.71% | growth inhibition [2] -3.99% | viability increase [3] -3.05% | viability [4] 91.5% | viability [5] 96.8% | inhibition [6] 1.57% | RAM network inhibition [7] 6%

COc1cc2c(cc1OC)C1=C(C#N)CC/C(=N\S(=O)(=O)c3ccccc3)N1CC2
inactive: growth inhibition [1] -11.1% | growth inhibition [2] -3.91% | viability increase [3] -4.28% | viability [4] 97.8% | viability [5] 87.8% | inhibition [6] 1.25% | RAM network inhibition [7] 2.61%

CC(=O)N1c2ccccc2C(=O)C1N1CCCCC1 (configuration not stated)
inactive: growth inhibition [1] -3.63% | growth inhibition [2] -9.52% | viability increase [3] -3.42% | viability [4] 93.1% | viability [5] 84.4% | inhibition [6] 0.985% | RAM network inhibition [7] -1.19%

CC1Cc2ccccc2N1C(=O)Cn1cnc2ccccc2c1=O (configuration not stated)
inactive: growth inhibition [1] 3.42% | growth inhibition [2] -17.3% | viability increase [3] 0.12% | viability [4] 99.4% | viability [5] 93.3% | inhibition [6] -0.455% | RAM network inhibition [7] -0.47%

COC1CCCCC1NS(=O)(=O)c1ccc(Cl)cc1 (configuration not stated)
inactive: growth inhibition [1] 1.43% | growth inhibition [2] 2.45% | viability increase [3] -1.67% | viability [4] 93.3% | viability [5] 99.6% | inhibition [6] -0.11% | RAM network inhibition [7] -1.18%

O=S(=O)(NC1CCCCC1)c1cccc(-c2nnc(-c3ccccc3)o2)c1
inactive: growth inhibition [1] -12.2% | growth inhibition [2] -20.6% | viability increase [3] 0.12% | viability [4] 88.7% | viability [5] 81.2% | inhibition [6] 0.285% | RAM network inhibition [7] 3.44%
